Test results taken from ChEMBL document CHEMBL4130551, “1,2,4-Thiadiazolidin-3,5-diones as novel hydrogen sulfide donors” (Eur J Med Chem, 2018).
Active and inactive are the calls of the source. The rule behind the calls is not given here.

Assays:
[1] = Drug metabolism in PBS buffer assessed as H2S release by measuring time required for 50% of maximum H2S release at steady state at 1 mM after 30 mins in presence of 4 mM L-cysteine by amperometric method; format: physicochemical; settings: 0.5 h, 1000 µM
Method in brief: (§1)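 Amperometric real-time H2S detection at room temperature in assay buffer (10x PBS diluted 1:10 in distilled water). Donor added from DMSO stock to a final 1 mM, 1% DMSO, with 4 mM L-cysteine added where the protocol required. Recorded for 30 min. Curves computer-fitted. TCM50 is the time to reach ½ Cmax. Mean ± SE of 5 experiments.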

[2] = tested on: Thoracic aorta; experiment: Vasorelaxant activity in CD-1 mouse thoracic aorta rings assessed as inhibition of L-phenylephrine-induced contraction at 100 uM relative to control; format: functional; settings: CD-1, Thoracic aorta
Method in brief: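 Isolated aortic rings precontracted with phenylephrine (1 µM). Cumulative donor concentrations (10 nM–300 µM) or DMSO vehicle. Emax is the maximal relaxation obtained.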

[3] = tested on: Thoracic aorta; experiment: Vasorelaxant activity in CD-1 mouse thoracic aorta rings assessed as inhibition of L-phenylephrine-induced contraction; format: functional, tissue-based; settings: CD-1, Thoracic aorta
Method in brief: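 Isolated aortic rings precontracted with phenylephrine (1 µM). Cumulative concentration–response curves of each donor (10 nM–300 µM) or DMSO vehicle. EC50 taken from the curves.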

[4] = Drug level in pH 7.4 PBS buffer treated with 2,4-Diphenyl-1,2,4-thiadiazoline-3,5-dione at 0.5 mmol after 5 to 60 mins in presence of cysteine by HPLC-MS analysis; format: physicochemical
[5] = Drug metabolism in PBS buffer assessed as H2S release by measuring time required for 50% of maximum H2S release at steady state at 1 mM after 30 mins by amperometric method; format: physicochemical; settings: 0.5 h, 1000 µM; method in brief: as §1
[6] = tested on: Thoracic aorta; experiment: Vasorelaxant activity in CD-1 mouse endothelium denuded thoracic aorta rings assessed as inhibition of L-phenylephrine-induced contraction; format: functional, tissue-based
[7] = Stability in pH 7.4 PBS buffer at 0.5 mmol after 5 mins in presence of cysteine by HPLC analysis; format: physicochemical; settings: PBS buffer with cysteine, read-out: Stability
[8] = Stability in pH 7.4 PBS buffer at 0.5 mmol after 30 mins in presence of cysteine by HPLC analysis; format: physicochemical; settings: PBS buffer with cysteine, read-out: Stability
[9] = Drug metabolism in water at 0.5 mmol after 5 to 60 mins by ESI-MS analysis; format: physicochemical; settings: buffer
[10] = Drug metabolism in pH 7.4 PBS buffer assessed as phenyl(phenylcarbamoyl)carbamothioic S-acid formation at 0.5 mmol after 5 to 60 mins in presence of cysteine by HPLC-MS analysis; format: physicochemical
[11] = Drug metabolism in pH 7.4 PBS buffer at 0.5 mmol after 5 to 60 mins in presence of S-methyl cysteine by ESI-MS analysis; format: physicochemical
[12] = Drug level in pH 7.4 PBS buffer treated with 2,4-Diphenyl-1,2,4-thiadiazoline-3,5-dione at 0.5 mmol after 5 to 60 mins in presence of glutathione by ESI-MS analysis; format: physicochemical

Row | SMILES | Time [1] | Emax at 100 µM [2] | EC50 [3] | also measured
1 | COc1ccc(-n2sc(=O)n(-c3ccc(C)cc3)c2=O)cc1 | 13.25 min | 99% | 1500 nM | 
2 | COc1ccc(-n2sc(=O)n(C3CCCCC3)c2=O)cc1 | 13.93 min | 97.7% | 1900 nM | 
3 | O=C(Nc1ccccc1)Nc1ccccc1 [DIPHENYLUREA] |  |  |  | Drug metabolism [4]: Metabolite_Detected
4 | O=c1sn(-c2ccccc2)c(=O)n1Cc1ccccc1 | 11.4 min |  |  | Time [5]: 9.56 min
5 | O=c1sn(-c2ccc(F)cc2)c(=O)n1-c1ccccc1 | 9.52 min | 94.3% | 3900 nM | 
6 | COc1ccc(-n2sc(=O)n(-c3ccc(Cl)cc3)c2=O)cc1 | 15.36 min | 98.6% | 2100 nM | 
7 | O=c1sn(-c2ccccc2)c(=O)n1-c1ccccc1 | 12.01 min | 99.7% | 1700 nM | inhibition [6]: Active; remaining at 5 min, 0.5 mmol [7]: 82%; remaining at 0.5 h, 0.5 mmol [8]: 15%; Drug metabolism [9]: Metabolite_Notdetected; Drug metabolism [10]: Metabolite_Detected; Drug metabolism [11]: Metabolite_Notdetected
8 | Cc1ccc(-n2sc(=O)n(-c3ccccc3)c2=O)cc1 | 13.84 min | 94.5% | 1300 nM | 
9 | COc1ccc(-n2sc(=O)n(-c3ccccc3)c2=O)cc1 | 13.25 min | 100% | 1600 nM | 
10 | NC(CSSC(=O)N(C(=O)Nc1ccccc1)c1ccccc1)C(=O)O (centres undefined) |  |  |  | Drug metabolism [4]: Metabolite_Detected
11 | N[C@@H](CCC(=O)N[C@@H](CSSC(=O)N(C(=O)Nc1ccccc1)c1ccccc1)C(=O)NCC(=O)O)C(=O)O |  |  |  | Drug metabolism [12]: Metabolite_Detected
12 | NC(CSSCC(N)C(=O)O)C(=O)O (centres undefined) |  |  |  | Drug metabolism [4]: Metabolite_Detected
13 | COc1ccc(-n2sc(=O)n(-c3ccc(OC)cc3)c2=O)cc1 | 14.8 min | 95% | 3000 nM | 
14 | COc1ccc(-n2sc(=O)n(Cc3ccccc3)c2=O)cc1 | 15.75 min |  |  | Time [5]: 13.46 min
15 | O=C(S)N(C(=O)Nc1ccccc1)c1ccccc1 |  |  |  | Drug metabolism [4]: Metabolite_Detected
